A selection: hits, their analogues and other compounds. The true share with any hit is near 5.1%.
APP 5'UTR act: activators of APP 5'UTR luciferase reporter, primary screen, SH-SY5Y cells; SH-SY5Y APP 5'UTR luciferase reporter, luminescence; zero percent = DMSO vehicle wells; activation, % at 2 µM; 190,000 compounds, 1% hits; AID 1276, 2008;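 active means activation above a set limit, based on mean plus 3 SD of controls, cut at about 140% in these data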
STAT3 act: IL-6 driven STAT3 reporter potentiators, primary screen, U3A cells, luciferase, luminescence, MLSCN library | IL-6 STAT3-luciferase reporter; 100% = signal with IL-6 EC80 alone | 190,000 compounds, 0.91% hits | activation (% of control), % at 5.6 µM;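 active means activation above the screen-wide mean of compound activation plus 3 SD, cut at about 130% in these data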;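 further: 0% = background luminescence of wells with medium and substrate only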
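Test system: STAT3-luciferase reporter U3A cells; Detection: reporter luminescence signal; Times: 1 h compound pre-exposure, 6 h IL-6 stimulation, 37 °C; Benchmarks: IL-6-only high control; Also added: IL-6 stimulus at 33 ng/mL final.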
STAT1 activator: STAT1 signaling activators, primary screen, cell-based, HTS, luciferase reporter. 200,000 compounds, 2.6% hits. activation (% of control), % at 5.5 µM. NIH 3T3 STAT1-luciferase reporter, IFN-gamma, luminescence; 100% = IFN-gamma alone, no compound;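 active means activation above the screen-wide mean activation plus 3 SD, cut at about 130% in these data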;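 further: raw ratio to IFN-gamma control signal so 100% means no change and 0% no light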
STAT3 blocker: IL-6 driven STAT3 reporter inhibitors, primary screen, U3A cells, luciferase, luminescence, MLSCN library | IL-6 STAT3-luciferase reporter; host cell line lacks STAT1 | inhibition, % at 5.5 µM | 190,000 compounds, 0.89% hits;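 active means inhibition above the mean inhibition across all screened compounds plus 3 SD, cut at about 44% in these data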;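 further: 0% = DMSO only wells and 100% = 100 µM nifuroxazide control wells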
NF-kB neuron act: activators of NF-kB expression in neurons, primary screen, cell-based, HTS; human neuronal cells, NF-kB reporter expression; hits give high values; fold change at 12.5 µM; 190,000 compounds, 1.6% hits; in the data active means fold change above about 3.3
STAT1 blocker: STAT1 signaling inhibitors, primary screen, cell-based, HTS, luciferase reporter; NIH 3T3 STAT1-luciferase reporter, IFN-gamma, luminescence; inhibition, % at 5.5 µM; 200,000 compounds, 0.35% hits;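 active means inhibition above a set limit, the mean inhibition across all tested compounds plus 3 SD, cut at about 34% in these data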;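 further: 0% = IFN-gamma with DMSO and 100% = IFN-gamma with 300 µM nifuroxazide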
Numbers without * were called inactive; nt = not tested or not shown.

SMILES | APP 5'UTR act | STAT3 act | STAT1 activator | STAT3 blocker | NF-kB neuron act | STAT1 blocker
COc1cc(C(c2c(C)[nH][nH]c2=O)c2c(C)[nH][nH]c2=O)ccc1OCc1ccc([N+](=O)[O-])cc1 | nt | 117.1 | 110.7 | -20.3 | 3.75* | -19.2
COC(=O)c1ccc(Sc2nnnn2-c2ccccc2)c([N+](=O)[O-])c1 | 2.0 | 104.0 | 93.3 | 3.0 | 3.96* | 7.5
Cc1cc(N)n(-c2ccc(S(N)(=O)=O)cc2[N+](=O)[O-])n1 | -23.1 | 100.2 | 109.3 | 1.4 | 1.06 | -12.9
CC1CCc2c(sc3nc(CSc4ncn[nH]4)[nH]c(=O)c23)C1 (configuration not stated) | 4.2 | 84.5 | 114.0 | 14.9 | 1.08 | -15.3
Nc1cc(C(F)(F)F)ccc1Nc1ccccc1 | 2.9 | 85.2 | 78.4 | 23.4 | 1.25 | 22.0
O=C(Nc1cccc2ccccc12)c1ccc(OC(=S)N2CCOCC2)cc1 | 57.2 | 118.0 | 100.3 | -17.2 | 2.28 | -0.3
Cc1nc2cc(NC(=O)Nc3cccc4ccccc34)ccc2n1C | 110.1 | 86.5 | 145.0* | 19.5 | 2.28 | -51.4
CCS(=O)(=O)Nc1ccc(C2=NN(C(=O)c3ccco3)C(c3cccc(F)c3)C2)cc1 (configuration not stated) | -1.9 | 90.1 | 41.1 | 17.4 | 0.93 | 63.1*
Cc1cc(C)n2nc(C(=O)Nc3ccc4c(c3)OCO4)cc2n1 | 99.5 | 78.1 | 129.3* | 30.4 | 3.33* | -31.6
Cc1ccc(OC(=O)c2sc3ncn(C)c(=O)c3c2C)cc1 | 129.4 | 90.1 | 135.5* | 14.1 | 3.35* | -38.8
Cn1c(CC(=O)c2ccc(Br)cc2)[n+](C)c2ccccc21 | -3.4 | 104.0 | 92.1 | -3.4 | 0.98 | 6.2
O=C(CSc1nnnn1-c1ccccc1)Nc1nc(-c2ccccc2)ns1 | 4.7 | 98.1 | 100.6 | 4.9 | 1.12 | -0.7
COCCNC(=O)C(c1ccc(C)cc1)N(C(=O)C(=O)NC1CCCC1)c1ccc2c(c1)OCCO2 (configuration not stated) | -4.6 | 102.8 | 100.6 | 4.1 | 1.26 | -1.6
CSC1=C(C#N)C(c2sccc2C)CC(=O)N1 (configuration not stated) | -2.1 | 104.5 | 97.1 | 0.6 | 0.91 | 2.8
CCOC(=O)C=C(C(=O)OCC)C(=O)OCC | -0.7 | 97.1 | 100.8 | 14.3 | 1.04 | -1.8
CCc1n[nH]c(=S)n1/N=C/c1cc(OC)cc([N+](=O)[O-])c1O | 14.5 | 108.1 | 107.1 | -4.8 | 1.05 | -11.3
COc1ccc(NC(=O)/C=C/c2cc(OC)c(OC)c(OC)c2)cn1 | -2.2 | 87.0 | 100.3 | 22.1 | 0.95 | -0.6
O=C(N/C(=C\c1ccc(-c2ccccc2)o1)C(=O)N1CCOCC1)c1ccccc1 | -0.8 | 84.2 | 87.6 | 20.7 | 0.62 | 11.7
Nc1cccc(CCc2nc3cc4ccccc4cc3[nH]2)c1 | -17.4 | 111.6 | 131.3* | -16.8 | 4.21* | -35.2
CC(/C=N/NC(=O)c1cccs1)=C\c1ccccc1 | 188.4* | 74.7 | 134.2* | 32.0 | 8.51* | -38.1
CCC1CN(C(=O)Nc2ccc(C)cc2)c2cc(C)ccc2O1 (configuration not stated) | 1.7 | 96.3 | 103.8 | 9.9 | 2.17 | -4.2
Cc1cc(C)nc(N/N=C/c2sccc2C)n1 | 21.5 | 98.8 | 115.4 | 10.4 | 1.26 | -16.4
Cc1nc(NC(=O)c2ccccc2[N+](=O)[O-])sc1C(=O)N(C)C | -10.9 | 81.3 | 98.4 | 28.1 | 1.45 | 1.8
Cc1ccc(O)c(C2=Nc3ccccc3C2(C)C)c1 | 26.7 | 110.9 | 146.6* | -5.5 | 1.12 | -52.0
COc1cccc(NC2SC(=O)N(c3ccccc3)C2=O)c1 (configuration not stated) | 14.3 | 110.7 | 116.6 | -12.9 | 4.07* | -16.7
SMILES | APP 5'UTR act | STAT3 act | STAT1 activator | STAT3 blocker | NF-kB neuron act | STAT1 blocker
O=C1Nc2ccc([N+](=O)[O-])cc2C1(O)N1CCCCCC1 (configuration not stated) | 10.4 | 97.7 | 93.2 | 7.1 | 0.8 | 7.5
O=[N+]([O-])c1ccccc1S(=O)(=O)n1nnc2ccccc21 | 21.7 | 74.3 | 93.3 | 31.9 | 1.34 | 7.4
c1ccc2c3c([nH]c2c1)C1(CCCCC1)NCC3 | 13.2 | 110.9 | 98.4 | -12.2 | 1.04 | 0.6
C(=N\Nc1nc(-c2ccccc2)cs1)/c1cccnc1 | 48.3 | 94.8 | 144.4* | 12.6 | 2.34 | -49.3
CCOC(=O)c1ccc(NC(=S)Nc2ccc(Cl)cn2)cc1 | 22.8 | 85.7 | 108.6 | 26.0 | 1.44 | -10.3
Cc1cc(C(=O)c2cnc(/N=C/N(C)C)s2)c(F)cc1Cl | -3.4 | 99.1 | 82.6 | 11.3 | 1.03 | 17.4
COc1ccccc1-n1cc(-c2ccc(Cl)cc2)[nH]c1=O | -8.8 | 95.0 | 94.3 | 6.9 | 1.15 | 6.3
Cc1ccc(SCC(=O)Nc2ccc(F)cc2[N+](=O)[O-])cc1C | 14.5 | 96.0 | 101.3 | 3.4 | 1.13 | -1.3
CCCc1ccc(OCc2ccc(C(=O)OC)o2)c(OC)c1 | 70.8 | 110.2 | 132.3* | -12.0 | 2.75 | -35.0
CC(=O)Nc1ccc(SCC(=O)Nc2sccc2C#N)cc1 | 14.0 | 108.1 | 106.3 | -4.3 | 1.62 | -6.8
N#C/C(=C\c1ccc(C(=O)O)cc1)c1ccccn1 | -0.3 | 103.9 | 94.6 | 6.4 | 0.93 | 4.1
c1ccc(Cc2nn3c(COc4ccccc4)nnc3s2)cc1 | 4.3 | 134.5* | 108.5 | -34.4 | 1.5 | -9.2
CC(C)NC(=S)N1CCN(S(=O)(=O)c2cccc(C(F)(F)F)c2)CC1 | 28.3 | 106.2 | 101.9 | -7.4 | 0.92 | -2.1
CN(CCO)c1c2c(nc3cc(-c4cccc(F)c4)nn13)CCCC2 | 153.3* | 94.0 | 141.5* | 11.0 | 2.12 | -45.5
Fc1cccc(Cl)c1Cc1noc(/C=C/c2ccccc2)n1 | 47.6 | 99.4 | 121.0 | 12.0 | 1.58 | -23.3
CCOC(=O)c1c(C)[nH]c(N=Nc2ccccc2)c1C | 62.7 | 103.5 | 127.4 | 3.5 | 3.47* | -29.7
CCOC(=O)Cn1nc(C)c(NC(=O)COc2ccccc2[N+](=O)[O-])c1C | -18.9 | 103.9 | 100.1 | 0.5 | 1.17 | 1.6
COc1ccc(-c2cc(-c3ccccc3)n[nH]2)c(O)c1 | 190.5* | 89.3 | 98.9 | 19.8 | 7.86* | -0.9
COc1cc(OC)cc(C(=O)NC2=NCCS2)c1 | -2.3 | 93.4 | 103.8 | 9.0 | 1.24 | -3.0
O=C(Cc1cccc2ccccc12)Nc1nc2ccccc2[nH]1 | -9.0 | 106.8 | 98.4 | -10.0 | 1.03 | 1.7

Compound activity deposited in PubChem BioAssay by several laboratories.
